According to ChEMBL document CHEMBL4138074, “(Indolylalkyl)piperidine carbamates as inhibitors of fatty acid amide hydrolase (FAAH)” (Medchemcomm, 2017):

Key:
[1] = biological target: T1, Fatty-acid amide hydrolase 1 (Rattus norvegicus, UniProt P97612); experiment: Inhibition of FAAH in rat brain microsomes assessed as reduction in enzyme-mediated 4-pyren-1-ylbutanoic acid release using N-(2-hydroxyethyl)-4-pyren-1-ylbutanamide as substrate incubated fro 60 mins by reversed phase HPLC method
T1 sequence (P97612 whole entry): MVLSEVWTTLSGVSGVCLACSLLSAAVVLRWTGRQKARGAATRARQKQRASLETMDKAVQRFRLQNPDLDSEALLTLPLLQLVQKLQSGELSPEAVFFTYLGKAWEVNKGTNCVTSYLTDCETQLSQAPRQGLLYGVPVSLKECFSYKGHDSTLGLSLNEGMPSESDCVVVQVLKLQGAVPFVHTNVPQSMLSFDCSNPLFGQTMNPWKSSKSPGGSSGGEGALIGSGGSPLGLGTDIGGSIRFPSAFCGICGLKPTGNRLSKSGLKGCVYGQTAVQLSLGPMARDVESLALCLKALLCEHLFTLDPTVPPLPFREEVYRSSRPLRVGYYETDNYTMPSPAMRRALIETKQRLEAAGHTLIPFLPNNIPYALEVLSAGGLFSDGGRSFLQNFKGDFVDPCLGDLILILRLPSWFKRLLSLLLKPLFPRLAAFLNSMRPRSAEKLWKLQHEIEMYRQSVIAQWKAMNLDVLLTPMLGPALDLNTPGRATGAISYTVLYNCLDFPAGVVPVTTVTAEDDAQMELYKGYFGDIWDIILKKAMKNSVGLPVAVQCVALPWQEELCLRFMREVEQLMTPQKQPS
Outline: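 Rat brain microsomes as enzyme source; fluorogenic substrate N-(2-hydroxyethyl)-4-pyren-1-ylbutanamide, with Triton X-100 in the incubation buffer to solubilize substrate and stabilize the membrane-bound enzyme. Incubation 60 min. Released 4-pyren-1-ylbutanoic acid quantified by reversed-phase HPLC with fluorescence detection, using 6-pyren-1-ylhexanoic acid as internal standard. Product is compared with and without inhibitor. IC50 is the mean of at least two independent determinations.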

[2] = Metabolic stability in rat liver S9 fractions assessed as parent compound remaining in presence of NADPH incubated fro 30 mins by HPLC and MS-detection based method; assay type: ADME, subcellular, S9 fraction; conditions: read-out: Stability
Outline: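 Compound incubated with rat liver S9 fraction plus cofactor NADPH for 30 min. Parent remaining measured by reversed-phase HPLC with MS detection and expressed as percent of parent. Mean ± SD of three independent determinations.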

[3] = Metabolic stability in porcine blood plasma assessed as parent compound remaining incubated fro 30 mins by HPLC and MS-detection based method; assay type: ADME, cell-free, Sus scrofa; conditions: pig, read-out: Stability
Outline: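 Porcine blood plasma incubation, 30 min. Remaining parent quantified by reversed-phase HPLC with MS detection and reported as percent remaining. Mean ± SD, n = 3 independent determinations.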

Row | SMILES | IC50 [1] [nM] | remaining at 0.5 h [2] [%] | remaining at 0.5 h [3] [%]
1 | O=C(Oc1ccccc1)N1CCC(CCn2ccc3cc(Cl)ccc32)CC1 | 410 |  | 
2 | N#Cc1ccc2c(ccn2CCC2CCN(C(=O)Oc3ccccc3)CC2)c1 | 970 |  | 
3 | O=C(Oc1ccccc1)N1CCC(Cn2ccc3ccccc32)CC1 | 9800 | 63 | 93
4 | O=C(Oc1ccccc1)N1CCC(CCn2ccc3ncccc32)CC1 | 1700 |  | 
5 | O=C(Oc1ccccc1)N1CCN(CCn2ccc3ccncc32)CC1 | 310 |  | 
6 | O=C(Oc1ccccc1)N1CCC(CCn2c3ccccc3c3ccccc32)CC1 | 410 |  | 
7 | O=C(Oc1ccccc1)N1CCC(CCn2ccc3ccc(F)cc32)CC1 | 46 | 82 | 93
8 | O=C(Oc1ccccc1)N1CCC(CCn2ccc3cc(F)ccc32)CC1 | 130 |  | 
9 | O=C(Oc1ccccc1)N1CCN(CCn2ccc3cccnc32)CC1 | 200 |  | 
10 | O=C(Oc1ccccc1)N1CCC(CCn2ccc3cccc(F)c32)CC1 | 52 |  | 
11 | O=C(Oc1ccccc1)N1CCC(CCCCn2ccc3ccccc32)CC1 | 180 | 78 | 87
12 | O=C(Oc1ccccc1)N1CCC(CCCn2ccc3ccccc32)CC1 | 570 | 80 | 93
13 | O=C(Oc1ccccc1)N1CCN(CCn2ccc3ccc(F)cc32)CC1 | 180 |  | 
14 | O=C(Oc1ccccc1)N1CCC(CCn2ccc3ccccc32)CC1 | 110 | 87 | 94
15 | CN(CCCCCn1ccc2ccc(F)cc21)C(=O)Oc1ccccc1 | 1600 | 65 | 93
16 | Cc1ccc2c(ccn2CCC2CCN(C(=O)Oc3ccccc3)CC2)c1 | 700 |  | 
17 | O=C(Oc1ccccc1)N1CCC(CCn2ccc3c(F)cccc32)CC1 | 110 |  | 
18 | O=C(Oc1ccccc1)N1CCN(CCn2ccc3cnccc32)CC1 | 790 |  | 
19 | COc1ccc2c(ccn2CCC2CCN(C(=O)Oc3ccccc3)CC2)c1 | 360 |  | 
